pIC50: −log10 of the molar value.
Columns and labels:
MRC5 [1] = experiment: Cytotoxic activity of compound against uninfected MRC5 cells; format: functional; details: Homo sapiens
How it was run: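 Uninfected MRC5 monolayers given the same six compound concentrations in triplicate and incubated 5 days. Minimum cytotoxic dose estimated by microscopic examination.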

MOLT-4 [2] = experiment: Cytotoxic activity of compound against growing cultures of human leukemic T-cell lines Molt-4 100 uM; format: functional
Homo sapiens [3] = species on record: Homo sapiens; experiment: Cytotoxic activity of compound against uninfected 2.2.15 cells.; format: functional; details: HepG2 2.2.15
How it was run: (§1)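 Growing cultures of 2.2.15 cells, used for both antiviral effect and cytotoxicity. IC50 and CC50 each come from five compound concentrations encompassing the value. Data are means of four replicate samples.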

IM-9 [4] = experiment: Cytotoxic activity of compound against growing cultures of human leukemicB-cell line IM-9 at 100 uM; format: functional
Homo sapiens [5] = species on record: Homo sapiens; experiment: Inhibitory activity of compound against hepatitis B virus (HBV) in growing cultures of 2.2.15 cells; format: functional, cell-based; details: HepG2 2.2.15; how it was run: as §1
CCRF-CEM [6] = experiment: Cytotoxic activity of compound against growing cultures of human leukemic T-cell lines CEM 100 uM; format: functional
MRC5 [7] = experiment: Inhibitory activity of compound against human cytomegalovirus (HCMV) strain AD169 in monolayers of MRC5 cells; format: functional, cell-based
How it was run: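 MRC5 human embryonic lung monolayers infected with HCMV AD169 at ca. 0.01 infectious particles/cell. Compound added at six concentrations, each in triplicate, then incubated 5 days. IC50 estimated from well HCMV DNA measured by blotting and quantitative specific DNA hybridization. Reported value is the mean of at least two determinations done at different times.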

CCRF-CEM [8] = experiment: Cytotoxic activity of compound against growing cultures of human leukemic T-cell lines CEM at 100 uM; format: functional
MOLT-4 [9] = experiment: Cytotoxic activity of compound against growing cultures of human leukemic T-cell lines Molt-4 at 100 uM; format: functional
CCRF-CEM [10] = experiment: Cytotoxic activity of compound against growing cultures of human leukemic T-cell lines CEM; format: functional
How it was run: (§2)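 Growing cultures of the human leukemic line (T-cell CEM or Molt 4; B-cell IM-9). CC50 taken from five compound concentrations spanning the CC50. Data are means of three replicate samples.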

MOLT-4 [11] = experiment: Cytotoxic activity of compound against growing cultures of human leukemic T-cell lines Molt-4; format: functional; how it was run: as §2
IM-9 [12] = experiment: Cytotoxic activity of compound against growing cultures of human leukemicB-cell line IM-9; format: functional; how it was run: as §2

Question: Which results are given for `Nc1nc(Cl)c2ncn(C3CC(O)C(CO)S3)c2n1` (stereo unspecified)?
Answer: CC50 (MRC5 [1]): 2 µM; CC50 (MOLT-4 [2]): 3.8 µM; CC50 (Homo sapiens [3]): > 0.2 µM; CC50 (IM-9 [4]): 42 µM; pIC50 (Homo sapiens [5]): 9.00; CC50 (CCRF-CEM [6]): 10 µM; pIC50 (MRC5 [7]): 7.00

Question: For `CCCNc1nc(N)nc2c1ncn2C1CC(O)C(CO)S1` (stereo unspecified), which Control (CCRF-CEM [8]) is on record?
Answer: The Control was 68%.

Question: What about the CC50 (MRC5 [1]) of the same molecule?
Answer: Its CC50 is greater than 50 µM.

Question: What about the Control (MOLT-4 [9]) of the same molecule?
Answer: The Control was 52%.

Question: What about the CC50 (Homo sapiens [3]) of the same molecule?
Answer: Its CC50 is greater than 0.2 µM.

Question: And the Control (IM-9 [4])?
Answer: The Control was 92%.

Question: And the pIC50 (Homo sapiens [5])?
Answer: The pIC50 was 7.21.

Question: And the pIC50 (MRC5 [7])?
Answer: Its pIC50 is 5.70.

Question: For `C=CCNc1nc(N)nc2c1ncn2C1CC(O)C(CO)S1` (stereo unspecified), which CC50 (MRC5 [1]) is on record?
Answer: The CC50 was greater than 200 µM.

Question: What about the CC50 (Homo sapiens [3]) of the same molecule?
Answer: The CC50 was greater than 0.2 µM.

Question: What about the Control (IM-9 [4]) of the same molecule?
Answer: Its Control is 67%.

Question: And the CC50 (CCRF-CEM [10])?
Answer: Its CC50 is 60 µM.

Question: What about the pIC50 (Homo sapiens [5]) of the same molecule?
Answer: Its pIC50 is 7.24.

Question: What about the CC50 (MOLT-4 [11]) of the same molecule?
Answer: The CC50 was 40 µM.

Question: What about the pIC50 (MRC5 [7]) of the same molecule?
Answer: The pIC50 was 5.82.

Question: `CSc1nc(N)nc2c1ncn2C1CC(O)C(CO)S1` (stereo unspecified) was tested. Which Control (CCRF-CEM [8]) did it give?
Answer: The Control was 78%.

Question: What about the CC50 (MRC5 [1]) of the same molecule?
Answer: Its CC50 is greater than 20 µM.

Question: And the Control (MOLT-4 [9])?
Answer: The Control was 73%.

Question: What about the CC50 (Homo sapiens [3]) of the same molecule?
Answer: The CC50 was greater than 200 µM.

Question: What about the Control (IM-9 [4]) of the same molecule?
Answer: The Control was 88%.

Question: And the pIC50 (Homo sapiens [5])?
Answer: Its pIC50 is 6.35.

Question: And the pIC50 (MRC5 [7])?
Answer: The pIC50 was 5.70.

Question: Which Control (CCRF-CEM [8]) does the source give for `Nc1nc(N2CCCCC2)c2ncn(C3CC(O)C(CO)S3)c2n1` (stereo unspecified) here?
Answer: Its Control is 80%.

Question: And the CC50 (MRC5 [1])?
Answer: Its CC50 is greater than 200 µM.

Question: What about the Control (MOLT-4 [9]) of the same molecule?
Answer: Its Control is 77%.

Question: What about the CC50 (Homo sapiens [3]) of the same molecule?
Answer: The CC50 was greater than 200 µM.

Question: What about the Control (IM-9 [4]) of the same molecule?
Answer: The Control was 88%.

Question: And the pIC50 (Homo sapiens [5])?
Answer: The pIC50 was 5.40.

Question: And the pIC50 (MRC5 [7])?
Answer: The pIC50 was 5.22.

Question: How did the CC50 (MRC5 [1]) turn out when `COc1nc(N)nc2c1ncn2C1CC(O)C(CO)S1` (stereo unspecified) was run?
Answer: Its CC50 is greater than 5 µM.

Question: What about the CC50 (Homo sapiens [3]) of the same molecule?
Answer: Its CC50 is 14 µM.

Question: What about the CC50 (CCRF-CEM [10]) of the same molecule?
Answer: The CC50 was 8 µM.

Question: And the pIC50 (Homo sapiens [5])?
Answer: Its pIC50 is 8.60.

Question: What about the CC50 (MOLT-4 [11]) of the same molecule?
Answer: Its CC50 is 2 µM.

Question: What about the CC50 (IM-9 [12]) of the same molecule?
Answer: The CC50 was 5 µM.

Question: What about the pIC50 (MRC5 [7]) of the same molecule?
Answer: The pIC50 was 7.21.

Question: What does the source list for `Nc1nc(O)c2ncn(C3CC(O)C(CO)S3)c2n1` (stereo unspecified)?
Answer: CC50 (MRC5 [1]): 2 µM; CC50 (Homo sapiens [3]): 13 µM; CC50 (CCRF-CEM [10]): 9 µM; pIC50 (Homo sapiens [5]): 8.70; CC50 (MOLT-4 [11]): 14 µM; CC50 (IM-9 [12]): 4 µM; pIC50 (MRC5 [7]): 7.22

Question: Which results are given for `Nc1nc(N2CCCC2)c2ncn(C3CC(O)C(CO)S3)c2n1` (stereo unspecified)?
Answer: Control (CCRF-CEM [8]): 71%; CC50 (MRC5 [1]): > 200 µM; Control (MOLT-4 [9]): 112%; CC50 (Homo sapiens [3]): > 200 µM; Control (IM-9 [4]): 99%; pIC50 (Homo sapiens [5]): 6.07; pIC50 (MRC5 [7]): 5.00

Question: How did the CC50 (MRC5 [1]) turn out when `Nc1nc(OCC2CC2)c2ncn(C3CC(O)C(CO)S3)c2n1` (stereo unspecified) was run?
Answer: Its CC50 is greater than 20 µM.

Question: And the CC50 (Homo sapiens [3])?
Answer: Its CC50 is greater than 0.2 µM.

Question: And the CC50 (CCRF-CEM [10])?
Answer: The CC50 was 41 µM.

Question: What about the pIC50 (Homo sapiens [5]) of the same molecule?
Answer: Its pIC50 is 7.46.

Question: And the CC50 (MOLT-4 [11])?
Answer: Its CC50 is 13 µM.

Question: What about the CC50 (IM-9 [12]) of the same molecule?
Answer: Its CC50 is 61 µM.

Question: And the pIC50 (MRC5 [7])?
Answer: Its pIC50 is 6.22.

Question: For `CCN(C)c1nc(N)nc2c1ncn2C1CC(O)C(CO)S1` (stereo unspecified), which Control (CCRF-CEM [8]) is on record?
Answer: The Control was 69%.

Question: And the CC50 (MRC5 [1])?
Answer: The CC50 was greater than 20 µM.

Question: What about the Control (MOLT-4 [9]) of the same molecule?
Answer: The Control was 77%.

Question: And the CC50 (Homo sapiens [3])?
Answer: Its CC50 is greater than 200 µM.

Question: And the Control (IM-9 [4])?
Answer: The Control was 85%.

Question: What about the pIC50 (Homo sapiens [5]) of the same molecule?
Answer: The pIC50 was 6.72.

Question: And the pIC50 (MRC5 [7])?
Answer: The pIC50 was 5.70.

Question: What does the source list for `CC(C)Nc1nc(N)nc2c1ncn2C1CC(O)C(CO)S1` (stereo unspecified)?
Answer: Control (CCRF-CEM [8]): 80%; CC50 (MRC5 [1]): > 100 µM; Control (MOLT-4 [9]): 77%; CC50 (Homo sapiens [3]): > 200 µM; Control (IM-9 [4]): 90%; pIC50 (Homo sapiens [5]): 6.52; pIC50 (MRC5 [7]): 5.40

Question: Which Control (CCRF-CEM [8]) does the source give for `Nc1nc(NC2CC2)c2ncn(C3CC(O)C(CO)S3)c2n1` (stereo unspecified) here?
Answer: The Control was 68%.

Question: And the CC50 (MRC5 [1])?
Answer: Its CC50 is 15 µM.

Question: What about the Control (MOLT-4 [9]) of the same molecule?
Answer: Its Control is 11%.

Question: And the CC50 (Homo sapiens [3])?
Answer: Its CC50 is 77 µM.

Question: What about the Control (IM-9 [4]) of the same molecule?
Answer: Its Control is 78%.

Question: What about the pIC50 (Homo sapiens [5]) of the same molecule?
Answer: The pIC50 was 8.14.

Question: What about the pIC50 (MRC5 [7]) of the same molecule?
Answer: The pIC50 was 6.70.

Question: For `CN(c1nc(N)nc2c1ncn2C1CC(O)C(CO)S1)C1CC1` (stereo unspecified), which Control (CCRF-CEM [8]) is on record?
Answer: Its Control is 58%.

Question: And the CC50 (MRC5 [1])?
Answer: The CC50 was greater than 20 µM.

Question: And the CC50 (Homo sapiens [3])?
Answer: The CC50 was 101 µM.

Question: And the Control (IM-9 [4])?
Answer: The Control was 72%.

Question: And the pIC50 (Homo sapiens [5])?
Answer: Its pIC50 is 6.52.

Question: What about the CC50 (MOLT-4 [11]) of the same molecule?
Answer: The CC50 was 100 µM.

Question: What about the pIC50 (MRC5 [7]) of the same molecule?
Answer: The pIC50 was 5.70.

— ChEMBL document CHEMBL1129667, “Synthesis and antiviral activity of 2'-deoxy-4'-thio purine nucleosides” (J Med Chem, 1996)
